We go through 15 molecules from ChEMBL document CHEMBL1140346 (J Med Chem, 2005).

In series [1] the target is Dipeptidyl peptidase 4 (Rattus norvegicus) (UniProt P14740). Description: Ex vivo percent inhibition of Dipeptidyl peptidase IV in rat plasma after 30 min at 4 umol/kg peroral dose. In kind it is functional, cell-free.
The target is the same in series [2]. Description: Ex vivo Dipeptidyl peptidase IV inhibition in rat plasma after 4 hr 4 umol/kg peroral dose. In kind it is functional, cell-free.
Series [3] has the same target. Description: Ex vivo percent inhibition of Dipeptidyl peptidase IV in rat plasma after 4 hr at 4 umol/kg peroral dose. In kind it is functional, cell-free.
For series [4] the target is unchanged. Description: Effective dose for inhibition of Dipeptidyl peptidase IV in prediabetic rat model after 6 hr. In kind it is functional. An outline of the steps:
(§1)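 Fasted normal male Sprague-Dawley rats given oral doses; plasma (EDTA) taken 0.5, 2, 4 or 6 h postdose and DPP-IV activity read with fluorogenic Ala-Pro-AFC (0.1 mM, 50 mM Hepes/140 mM NaCl, ex 360/em 530 nm, initial 20 min rate). ED50 = 50% inhibitory dose from percent inhibition vs dose plot at each time point.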

For series [5] the target is unchanged. Description: Effective dose for inhibition of Dipeptidyl peptidase IV in prediabetic rat model after 0.5 hr. The series is classed as functional. Particulars: in the assay text read “fasted normal Sprague-Dawley rat model” for “prediabetic rat model”. An outline of the steps: as §1
Series [6] can be described thus: Oral bioavailability in rat. In kind it is ADME, organism-based. To be noted: in vivo. An outline of the steps:
(§2)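 Fasted adult male Sprague-Dawley rats (250–300 g), jugular-cannulated, given 10 mg/kg in water as iv bolus or oral gavage (n = 2 per route); serial heparinized blood to 12 h, plasma acetonitrile-precipitated and quantified by LC/MS. AUC by trapezoidal (oral) or log-linear (iv) integration; F = mean oral AUC / mean iv AUC.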

Series [7] addresses Dipeptidyl peptidase 4 (Rattus norvegicus) (UniProt P14740). Description: Effective dose for inhibition of Dipeptidyl peptidase IV in prediabetic rat model after 2 hr. In kind it is functional. Particulars: in the assay text read “fasted normal Sprague-Dawley rat” for “prediabetic rat model”. An outline of the steps: as §1
The target is the same in series [8]. Description: Effective dose for inhibition of Dipeptidyl peptidase IV in prediabetic rat model after 4 hr. In kind it is functional. To be noted: in the assay text read “fasted normal Sprague-Dawley rat” for “prediabetic rat model”. Put shortly: as §1
Series [9] can be described thus: Half life in rat. The series is classed as ADME. To be noted: in vivo. An outline of the steps:
as §2

For the next series, the target named is Cytochrome P450 3A4 (Homo sapiens, UniProt P08684). Description: Inhibitory concentration against Cytochrome 450 3A4. In kind it is ADME.
A further series has as its target Dipeptidyl peptidase 4 (Homo sapiens, UniProt P27487). Description: In vitro inhibition constant against human Dipeptidyl peptidase IV. An outline of the steps:
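Recombinant human DPP-IV expressed in CHO-DG44 cells, purified by anion exchange, gel filtration and MonoQ. […] IC50 from Hill fit (Morrison where needed), converted to Ki assuming competitive inhibition; mean ± SEM, ≥ triplicate.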

Chain of Dipeptidyl peptidase 4 (Rattus norvegicus) (P14740 whole entry, looked up): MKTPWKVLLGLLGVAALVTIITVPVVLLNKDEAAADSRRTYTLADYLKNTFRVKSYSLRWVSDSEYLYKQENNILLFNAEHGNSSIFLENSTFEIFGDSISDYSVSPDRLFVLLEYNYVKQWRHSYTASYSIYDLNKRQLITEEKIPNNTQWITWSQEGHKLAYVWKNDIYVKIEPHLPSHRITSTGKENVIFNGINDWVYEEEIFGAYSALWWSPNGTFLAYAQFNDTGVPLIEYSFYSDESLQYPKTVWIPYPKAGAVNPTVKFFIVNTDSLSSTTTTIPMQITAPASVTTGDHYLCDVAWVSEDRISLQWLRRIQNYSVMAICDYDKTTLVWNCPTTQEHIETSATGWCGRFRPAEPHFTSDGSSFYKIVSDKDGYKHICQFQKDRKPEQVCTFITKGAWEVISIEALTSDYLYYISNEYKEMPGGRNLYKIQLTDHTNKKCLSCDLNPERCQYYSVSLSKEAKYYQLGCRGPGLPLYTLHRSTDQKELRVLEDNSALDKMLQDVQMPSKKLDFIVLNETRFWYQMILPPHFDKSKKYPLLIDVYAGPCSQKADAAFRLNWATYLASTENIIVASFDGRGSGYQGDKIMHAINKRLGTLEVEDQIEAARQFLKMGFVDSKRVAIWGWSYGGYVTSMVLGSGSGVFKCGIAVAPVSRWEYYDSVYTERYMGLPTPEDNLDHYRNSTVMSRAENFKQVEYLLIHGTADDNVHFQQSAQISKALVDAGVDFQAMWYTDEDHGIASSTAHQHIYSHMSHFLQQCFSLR
Chain of Dipeptidyl peptidase 4 (P27487 whole entry): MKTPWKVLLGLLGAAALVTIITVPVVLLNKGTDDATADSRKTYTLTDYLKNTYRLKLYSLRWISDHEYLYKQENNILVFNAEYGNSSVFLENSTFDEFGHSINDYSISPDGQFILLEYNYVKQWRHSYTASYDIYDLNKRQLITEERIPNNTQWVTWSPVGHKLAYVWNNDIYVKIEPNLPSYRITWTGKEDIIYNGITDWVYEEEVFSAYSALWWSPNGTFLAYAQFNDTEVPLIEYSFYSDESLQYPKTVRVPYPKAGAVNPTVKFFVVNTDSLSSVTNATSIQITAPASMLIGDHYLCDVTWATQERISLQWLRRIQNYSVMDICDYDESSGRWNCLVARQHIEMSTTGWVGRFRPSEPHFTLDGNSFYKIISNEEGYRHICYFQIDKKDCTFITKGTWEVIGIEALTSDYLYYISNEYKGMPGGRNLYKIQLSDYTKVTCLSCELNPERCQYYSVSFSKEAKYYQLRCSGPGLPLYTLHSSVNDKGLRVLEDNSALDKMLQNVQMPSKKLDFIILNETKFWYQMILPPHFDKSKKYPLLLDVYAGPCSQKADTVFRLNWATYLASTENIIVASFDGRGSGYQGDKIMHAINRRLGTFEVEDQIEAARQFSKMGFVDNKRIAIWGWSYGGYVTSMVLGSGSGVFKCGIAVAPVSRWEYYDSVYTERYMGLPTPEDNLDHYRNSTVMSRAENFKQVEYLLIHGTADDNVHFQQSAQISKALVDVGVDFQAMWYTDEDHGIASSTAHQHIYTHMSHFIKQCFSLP
Chain of Cytochrome P450 3A4 (P08684 whole entry): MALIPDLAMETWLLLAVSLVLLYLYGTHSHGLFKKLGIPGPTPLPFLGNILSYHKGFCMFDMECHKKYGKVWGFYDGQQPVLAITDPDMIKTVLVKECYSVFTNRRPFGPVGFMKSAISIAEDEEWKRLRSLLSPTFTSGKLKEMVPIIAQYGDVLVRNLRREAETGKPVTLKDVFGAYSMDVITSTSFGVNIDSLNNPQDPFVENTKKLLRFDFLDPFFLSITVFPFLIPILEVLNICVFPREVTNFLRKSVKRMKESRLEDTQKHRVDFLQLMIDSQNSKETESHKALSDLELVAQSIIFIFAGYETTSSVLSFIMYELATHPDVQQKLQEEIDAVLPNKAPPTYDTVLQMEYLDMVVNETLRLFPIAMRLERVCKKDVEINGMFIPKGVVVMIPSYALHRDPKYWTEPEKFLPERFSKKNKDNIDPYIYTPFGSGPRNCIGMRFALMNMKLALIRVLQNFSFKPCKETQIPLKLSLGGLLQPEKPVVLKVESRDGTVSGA

Consider `N#C[C@@H]1C[C@@H]2C[C@@H]2N1C(=O)[C@@H](N)C12CC3CC(O)(CC(O)(C3)C1)C2`, for which the inhibition (commonly the share of the control response that was lost under treatment) in [1] turned out to be 62%; in series [2], 57%.
For the molecule `C=CC(CC)(CC)[C@H](N)C(=O)N1[C@H](C#N)C[C@@H]2C[C@@H]21`, the results for the inhibition in series [1] and in series [3] were 39% and 20%, respectively.
For `N#C[C@@H]1C[C@@H]2C[C@@H]2N1C(=O)[C@@H](N)C1(CO)CCCC1`, the median effective dose (ED50) (commonly the dose at which the effect has come halfway, by size or by number of responders) was 11 µmol/kg in series [4] (in the assay text read “fasted normal Sprague-Dawley rat” for “prediabetic rat model”), 0.4 µmol/kg in series [5], 3.2 µmol/kg in series [7] and 5 µmol/kg in [8]. In [6], the bioavailability (as a rule, dose-corrected exposure relative to a reference, in per cent) was 59%. For the same molecule, the inhibition in series [1] came out at 69%; in [3] it was 56%.
For `N#C[C@@H]1C[C@@H]2C[C@@H]2N1C(=O)[C@@H](N)C12CC3CC(CC(O)(C3)C1)C2` [SAXAGLIPTIN ANHYDROUS], the half-life (in general, the time needed for the level to fall by half in the phase considered) in series [9] is 2.1 h. Further, the ED50 was 0.5 µmol/kg in series [4] (in the assay text read “fasted normal Sprague-Dawley rat model” for “prediabetic rat model”), 0.12 µmol/kg in series [5], 0.2 µmol/kg in series [7] and 0.3 µmol/kg in series [8]. Besides, the bioavailability in series [6] turned out to be 75%. The inhibition in series [1] and in series [2] was 87% throughout.
With `CCC1([C@H](N)C(=O)N2[C@H](C#N)C[C@@H]3C[C@@H]32)CCCC1`, the inhibition in series [1] is 40%; in series [3], 44%.
For `N#C[C@@H]1C[C@@H]2C[C@@H]2N1C(=O)[C@@H](N)C1(CO)CCCCC1`, in that order: 17% and 8%.
On to `N#C[C@@H]1C[C@@H]2C[C@@H]2N1C(=O)[C@@H](N)C1(CO)CCC1`, for which the inhibition in series [1] is 36%; in [3], 17%.
For the molecule `CCC(C)(C)[C@H](N)C(=O)N1[C@H](C#N)C[C@@H]2C[C@@H]21`, the inhibition in [1] and in series [3] was 0% throughout.
`N#C[C@@H]1C[C@@H]2C[C@@H]2N1C(=O)[C@@H](N)C12CC3CC(CC(C3)C1)C2`: half-maximal inhibition on Cytochrome P450 3A4 (IC50) required 20 µM. In [6], this molecule showed a bioavailability of 2%. In addition, the inhibition in series [1] stood at 84%; in series [2], 83%.
On to `C=CC1([C@H](N)C(=O)N2[C@H](C#N)C[C@@H]3C[C@@H]32)CCCCC1`, for which the results for the inhibition in series [1] and in [3] were 76% and 60%, respectively.
For `C=CC(C)(C)[C@H](N)C(=O)N1[C@H](C#N)C[C@@H]2C[C@@H]21`, in that order: 13% and 10%.
As for `N#C[C@@H]1C[C@@H]2C[C@@H]2N1C(=O)[C@@H](N)C12CC3CC(CC(F)(C3)C1)C2`, the inhibition in series [1] worked out at 80%; in series [2], 61%.
As to `C=CC1([C@H](N)C(=O)N2[C@H](C#N)C[C@@H]3C[C@@H]32)CCC1`, the inhibition was determined as 42% in [1] and 32% in [3].
For `C=CC1([C@H](N)C(=O)N2[C@H](C#N)C[C@@H]3C[C@@H]32)CCCCCC1`, in that order: 77% and 66%.
In turn, `C=CC1([C@H](N)C(=O)N2[C@H](C#N)C[C@@H]3C[C@@H]32)CCCC1` displayed a bioavailability in series [6] of 5.3%. Further, the values for the inhibition in series [1] and in series [3] were 71% and 64%, respectively. The affinity on Dipeptidyl peptidase 4, expressed as Ki, was 0.0039 µM.
